# Several values for one entry are separate records, joined by “and”; a condition that tells them apart may be missing. Equal entries are not always repeated. Activity calls are given as the source filed them. The rule behind the calls is not given here.
# Columns and labels:
# Usutu virus [1] = assay: Antiviral activity against USUV 3345 isolate Arb276 infected in African green monkey Vero cells assessed as reduction in viral replication pretreated with virus for 1 hr followed by infection of cells with compound treated-virus for 20 hrs by focus reduction assay; format: functional, organism-based
# [2] = Cytotoxicity against human A549 cells infected with USUV 3345 isolate Arb276 pretreated with virus for 1 hr followed by infection of cells with compound treated-virus for 20 hrs by MTS assay; format: toxicity, cell-based
# In short: (§1)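 MTS viability assay. Cells were treated under the same conditions as the antiviral assays. Absorbance was expressed as % of medium-only cells, and CC50 was derived from the curve. Seeding densities were 1.2 × 10^4/well for Vero, 1.3 × 10^4/well for A549 and 1.6 × 10^4/well for Huh7. DMEM with 2% FBS.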
# [3] = Cytotoxicity against human Huh-7 cells infected with USUV 3345 isolate Arb276 pretreated with virus for 1 hr followed by infection of cells with compound treated-virus for 20 hrs by MTS assay; format: toxicity, cell-based; in short: as §1
# [4] = Cytotoxicity against African green monkey Vero cells infected with USUV 3345 isolate Arb276 pretreated with virus for 1 hr followed by infection of cells with compound treated-virus for 20 hrs by MTS assay; format: toxicity, cell-based; settings: chlorocebus sabaeus; in short: as §1
# Usutu virus [5] = assay: Antiviral activity against USUV 3345 isolate Arb276 infected in human A549 cells assessed as reduction in viral replication pretreated with virus for 1 hr followed by infection of cells with compound treated-virus for 20 hrs by focus reduction assay; format: functional, organism-based; settings: Usutu virus, 3345, A549
# In short: (§2)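 Dose-response: serial dilutions (100 to 0.13 μM) preincubated 1 h at 37 °C with virus (MOI 0.02), then added to cells for 20 h (USUV) or 30 h (ZIKV) in 2% FBS DMEM. Cells per well: Vero 1.2 × 10^4, A549 1.3 × 10^4, Huh7 1.6 × 10^4. Foci immunostained and counted. EC50/EC90 fitted by variable-slope sigmoidal curve, mean of three independent experiments.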
# Usutu virus [6] = assay: Antiviral activity against USUV 3345 isolate Arb276 infected in human Huh-7 cells assessed as reduction in viral replication pretreated with virus for 1 hr followed by infection of cells with compound treated-virus for 20 hrs by focus reduction assay; format: functional, organism-based; settings: Usutu virus, 3345, Huh-7; in short: as §2
# Zika virus [7] = assay: Antiviral activity against ZIKV MR766 infected in human Huh-7 cells assessed as reduction in viral replication pretreated with virus for 1 hr followed by infection of cells with compound treated-virus for 30 hrs by focus reduction assay; format: functional, organism-based; in short: as §2
# Zika virus [8] = assay: Antiviral activity against ZIKV MR766 infected in human A549 cells assessed as reduction in viral replication pretreated with virus for 1 hr followed by infection of cells with compound treated-virus for 30 hrs by focus reduction assay; format: functional, organism-based; in short: as §2
# Zika virus [9] = assay: Antiviral activity against ZIKV MR766 infected in African green monkey Vero cells assessed as reduction in viral replication pretreated with virus for 1 hr followed by infection of cells with compound treated-virus for 30 hrs by focus reduction assay; format: functional, organism-based
# [10] = Cytotoxicity against human A549 cells infected with ZIKV MR766 pretreated with virus for 1 hr followed by infection of cells with compound treated-virus for 30 hrs by MTS assay; format: toxicity, cell-based; in short: as §1
# [11] = Cytotoxicity against human Huh-7 cells infected with ZIKV MR766 pretreated with virus for 1 hr followed by infection of cells with compound treated-virus for 30 hrs by MTS assay; format: toxicity, cell-based; in short: as §1
# [12] = Cytotoxicity against African green monkey Vero cells infected with ZIKV MR766 pretreated with virus for 1 hr followed by infection of cells with compound treated-virus for 30 hrs by MTS assay; format: toxicity, cell-based; settings: chlorocebus sabaeus; in short: as §1
# [13] = Cytotoxicity against African green monkey Vero cells infected with ZIKV HPF2013 pretreated with virus for 1 hr followed by infection of cells with compound treated-virus for 30 hrs by MTS assay; format: toxicity, cell-based; settings: chlorocebus sabaeus; in short: as §1
# [14] = Selectivity index, ratio of CC50 for African green monkey Vero cells infected with ZIKV MR766 to EC50 for ZIKV MR766 infected in African green monkey Vero cells; format: toxicity, cell-based; settings: read-out: Ratio CC50/EC50
# [15] = Selectivity index, ratio of CC50 for African green monkey Vero cells infected with ZIKV HPF2013 to EC50 for ZIKV HPF2013 infected in African green monkey Vero cells; format: toxicity, cell-based; settings: read-out: Ratio CC50/EC50
# Zika virus [16] = assay: Antiviral activity against ZIKV HPF2013 infected in African green monkey Vero cells assessed as reduction in viral replication pretreated with virus for 1 hr followed by infection of cells with compound treated-virus for 30 hrs by focus reduction assay; format: functional, organism-based
# [17] = Selectivity index, ratio of CC50 for African green monkey Vero cells infected with USUV 3345 isolate Arb276 to EC50 for USUV 3345 isolate Arb276 infected in African green monkey Vero cells; format: toxicity, cell-based; settings: read-out: Ratio CC50/EC50
# Zika virus [18] = assay: Antiviral activity against ZIKV MR766 infected in African green monkey Vero cells assessed as viral growth inhibition at 11 to 100 uM pretreated with virus for 1 hr followed by infection of cells with compound treated-virus for 30 hrs by focus reduction assay; format: functional, organism-based; settings: dose 11-100 µM, time 31.0 hrs
# In short: (§3)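 Screening focus reduction assay. Vero cells were seeded 1.2 × 10^4/well. ZIKV MR766 or USUV (MOI 0.02) was preincubated 1 h at 37 °C with 100, 33 or 11 μM compound, then added to cells for 30 h (ZIKV) or 20 h (USUV). Cells were fixed in acetone-methanol and immunostained with anti-flavivirus E 4G2 plus a peroxidase secondary. Foci counted microscopically; % infection versus DMSO-matched untreated wells. Medium contained 2% FBS.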
# Usutu virus [19] = assay: Antiviral activity against USUV 3345 isolate Arb276 infected in African green monkey Vero cells assessed as viral growth inhibition at 11 to 100 uM pretreated with virus for 1 hr followed by infection of cells with compound treated-virus for 20 hrs by focus reduction assay; format: functional, organism-based; settings: dose 11-100 µM, time 21.0 hrs; in short: as §3
# [20] = Solubility in DMSO at 25 degreeC; format: physicochemical
# [21] = Aqueous solubility in deionized water containing 1.38% DMSO; format: physicochemical
# [22] = Solubility in i-propanol at 25 degreeC; format: physicochemical
# Usutu virus [23] = assay: Antiviral activity against USUV 3345 isolate Arb276 infected in African green monkey Vero cells assessed as viral growth inhibition at 33 uM pretreated with virus for 1 hr followed by infection of cells with compound treated-virus for 20 hrs by focus reduction assay relative to control; format: functional; settings: Usutu virus, 3345, Vero, time 21 hrs
# In short: (§4)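 Virus (MOI 0.02) preincubated with compound 1 h at 37 °C, then mixture put on Vero cells (1.2 × 10^4/well, seeded the day before) in DMEM with 2% FBS for 30 h (ZIKV) or 20 h (USUV) at 37 °C. Fixed in cold acetone-methanol, foci immunostained with anti-flavivirus E 4G2 antibody and counted. % infection is relative to DMSO-treated wells. Screen used 100, 33 and 11 μM.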
# Zika virus [24] = assay: Antiviral activity against ZIKV MR766 infected in African green monkey Vero cells assessed as viral growth inhibition at 33 uM pretreated with virus for 1 hr followed by infection of cells with compound treated-virus for 30 hrs by focus reduction assay relative to control; format: functional; settings: time 31 hrs; in short: as §4
compound,measurement,setting,value
CCN(CC)CCCC(C)Nc1ccnc2cc(Cl)ccc12 (stereo unspecified) [CHLOROQUINE],EC50,"Usutu virus [1]; Usutu virus, 3345, Vero",8.3 µM
same,EC90,"Usutu virus [1]; Usutu virus, 3345, Vero, time 21 hrs",28.2 µM
same,CC50 at 21 h,[2],144 µM
same,CC50 at 21 h,[3],75.5 µM
same,CC50 at 21 h,[4],115 µM
same,EC50,Usutu virus [5],4.24 µM
same,EC90,Usutu virus [5]; time 21 hrs,60.1 µM
same,EC50,Usutu virus [6],4.82 µM
same,EC90,Usutu virus [6]; time 21 hrs,11.8 µM
same,EC50,"Zika virus [7]; MR766, Huh-7",0.95 µM
same,EC90,"Zika virus [7]; MR766, Huh-7, time 31 hrs",2.36 µM
same,EC50,Zika virus [8],5.99 µM
same,EC90,Zika virus [8]; time 31 hrs,50.3 µM
same,EC50,Zika virus [9],1.53 µM
same,EC90,Zika virus [9]; time 31 hrs,5.77 µM
same,CC50 at 31 h,[10],80.5 µM
same,CC50 at 31 h,[11],58.5 µM
same,CC50 at 31 h,[12],136 µM
C=C1/C(=C\C=C2/CCC[C@]3(C)[C@@H]([C@H](C)/C=C/C=C/C(O)(CC)CC)CC[C@@H]23)C[C@@H](O)C[C@@H]1O [SEOCALCITOL],CC50 at 31 h,[13],11 µM
same,EC50,Usutu virus [1]; vero,2.13 µM and 9.94 µM
same,selectivity ratio,[14],1.5
same,CC50 at 21 h,[4],11.9 µM
same,EC50,Zika virus [9],7.51 µM
same,selectivity ratio,[15],3.9
same,EC50,Zika virus [16],2.83 µM
same,selectivity ratio,[17],6
same,CC50 at 31 h,[12],11 µM
COc1ccc(C[C@H]2N(c3ccc([N+](=O)[O-])cc3)C(=O)[C@@H]3CCCN32)cc1O,Activity,Zika virus [18],inactive
same,Activity,Usutu virus [19],inactive
COc1cc([C@H]2N(c3ccc([N+](=O)[O-])cc3)C(=O)[C@@H]3CCCN32)ccc1O,solubility,[20],37500 µg/mL
same,solubility,[21],518 µg/mL
same,solubility,[22],1170 µg/mL
O=C1[C@@H]2CCCN2[C@@H](c2ccco2)N1Nc1ccc([N+](=O)[O-])cc1,Activity,Zika virus [18],inactive
same,Activity,Usutu virus [19],inactive
O=C1[C@@H]2CCCN2[C@@H](c2cccc(O)c2)N1c1ccc([N+](=O)[O-])cc1,Activity,Zika virus [18],inactive
same,Activity,Usutu virus [19],inactive
COc1ccc([C@H]2N(c3ccc([N+](=O)[O-])cc3)C(=O)[C@@H]3CCCN32)cc1OC,Activity,Zika virus [18],inactive
same,Activity,Usutu virus [19],inactive
O=C1[C@@H]2CCCN2[C@@H](c2ccc(O)c(O)c2)N1c1ccc([N+](=O)[O-])cc1,Activity,Zika virus [18],inactive
same,Activity,Usutu virus [19],inactive
O=C1[C@@H]2CCCN2[C@@H](c2ccco2)N1Nc1ccccc1,inhibition at 33 µM,Usutu virus [23],< 50%
same,inhibition at 33 µM,Zika virus [24],< 50%
COc1cc([C@H]2N(Nc3ccc([N+](=O)[O-])cc3)C(=O)[C@@H]3CCCN32)ccc1O,Activity,Zika virus [18],inactive
same,Activity,Usutu virus [19],inactive
COc1ccc(C[C@H]2N(Nc3ccc([N+](=O)[O-])cc3)C(=O)[C@@H]3CCCN32)cc1OC,Activity,Zika virus [18],inactive
same,Activity,Usutu virus [19],inactive
COc1cc(C[C@H]2N(c3ccc([N+](=O)[O-])cc3)C(=O)[C@@H]3CCCN32)ccc1O,Activity,Zika virus [18],inactive
same,Activity,Usutu virus [19],inactive
COc1ccc([C@H]2N(c3ccc([N+](=O)[O-])cc3)C(=O)[C@@H]3CCCN32)cc1O,Activity,Zika virus [18],inactive
same,Activity,Usutu virus [19],inactive
O=C1[C@@H]2CCCN2[C@@H](Cc2ccc(O)cc2)N1c1ccc([N+](=O)[O-])cc1,Activity,Zika virus [18],inactive
same,Activity,Usutu virus [19],inactive
COc1cc([C@H]2N(Nc3ccccc3)C(=O)[C@@H]3CCCN32)ccc1O,inhibition at 33 µM,Usutu virus [23],< 50%
same,inhibition at 33 µM,Zika virus [24],< 50%
O=C1[C@@H]2CCCN2[C@@H](Cc2ccc(O)c(O)c2)N1c1ccc([N+](=O)[O-])cc1,Activity,Zika virus [18],inactive
same,Activity,Usutu virus [19],inactive
